Results as given in ChEMBL document CHEMBL4680071, “Structure guided generation of thieno[3,2-d]pyrimidin-4-amine Mycobacterium tuberculosis bd oxidase inhibitors” (RSC Med Chem, 2021).

Key:
[1] = Inhibition of […] tuberculosis Erdman assessed as replicating ATP by measuring ATP depletion incubated for 15 hrs in presence of Q203 by BacTiter-Glo luminescence assay; parameters: species or system Mycobacterium tuberculosis str. Erdman
Procedure, shortened: (§1)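 Cultures grown in Middlebrook 7H9 with 0.05% Tween 80, 0.5% glycerol, BSA fraction V, D-glucose and NaCl. Cells pelleted, resuspended in glycerol-free medium at about 10^7 CFU/mL, added to compound dilutions. Plates incubated 15 h at 37°C. BacTiter-Glo reagent added, luminescence read after 12 min to give ATP level. IC50 from curve fitting.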

[2] = Inhibition of cytochrome-bd oxidase in Mycobacterium tuberculosis H37Rv assessed as replicating ATP by measuring ATP depletion incubated for 15 hrs in absence of Q203 by BacTiter-Glo luminescence assay; procedure, shortened: as §1
[3] = Inhibition of cytochrome-bd oxidase in Mycobacterium tuberculosis clinical isolate N0145 assessed as replicating ATP by measuring ATP depletion incubated for 15 hrs in absence of Q203 by BacTiter-Glo luminescence assay; procedure, shortened: as §1

SMILES | IC50 [1] [µM] | IC50 [2] [µM] | IC50 [3] [µM]
CCc1nc(NCCCc2ccccc2)c2cc(C)sc2n1 | 0.083 | – | –
CCCCNc1nc(CC)nc2sc(C)cc12 | 3.2 | – | –
COc1nc2ccc(Br)cc2cc1[C@@H](c1ccccc1)[C@@](O)(CCN(C)C)c1cccc2ccccc12 [BEDAQUILINE] | – | 40 | 10
